Results pooled from the literature.
pIC50: −log10 of the molar value.

Structure (SMILES)	tested on	assay	test system	conditions	measurement	result
CC(C)(C)c1ccc(O)c(CN(Cc2cc(C(C)(C)C)ccc2O)C2CCC(NC(N)=O)CC2)c1 (stereo not shown)			male C57BL/6 mouse, plasma	intraperitoneal, 5 mg/kg, single dose	half-life	2.4 h
CC(C)(Nc1nc(-c2ccccn2)nc2ccccc12)c1ccccn1			female BALB/c mouse, plasma	oral, 50 mg/kg, 4 h	concentration	5060 ng/mL
c1cnc2ccc(Nc3nc(NC4CC4)c4nc[nH]c4n3)cc2c1			human, plasma	oral, 100 mg/m², patients	MRT(0-t)	8.1 h
CC1=CC[C@H]2[C@@H]([C@@H]1CC[C@H]1[C@]3(C)CC[C@H](O)C(C)(C)O[C@H]3CC[C@]1(C)O)C(C)(C)CC[C@]2(C)O	KB 3-1	cell growth or viability, MTT		72 h	pIC50	< 4.30
CC(C)(O)c1ccccc1-c1ccc2[nH]c(/C=C/c3ccc(C(F)(F)F)cc3)nc2c1			male human, plasma	oral, 15 mg, single dose, fasted, healthy volunteers	MRT	84 h
CC(C)Oc1cccc(-c2cnc(N3CCC(C(N)=O)CC3)s2)c1			male Swiss mouse, brain	oral, 30 mg/kg, 12 h, single dose	concentration	0 nM
COc1ccc(S(=O)(=O)ON=C2C=C(C)C(=O)C(C)=C2)cc1	HMEC	cell growth or viability			CC50	> 15.5 µM
CC(C)=CCC[C@@]1(C)C(CC[C@H]2[C@]3(C)CC[C@H](O)C(C)(C)O[C@H]3CC[C@@]2(C)O)=C(C)CC[C@H]1O	KB 3-1	cell growth or viability, MTT		72 h	pIC50	< 4.30
CN(CCC(=O)O)C(=O)c1ccc2c(c1)CC[C@@H]1[C@@H]2CC[C@]2(C)C(c3cncc(F)c3)=CC[C@@H]12	UDP-glucuronosyltransferase 1A1 (UGT1A1, Homo sapiens, UniProt P22309)	enzyme activity, inhibitor	human, liver microsomes		pIC50	5.39
CC(C)CN(C[C@@H](O)[C@H](Cc1ccccc1)NC(=O)O[C@H]1CO[C@H]2OCC[C@H]21)S(=O)(=O)c1ccc(N)cc1			BALB/c mouse, plasma	intravenous, 25 mg/kg, 1 h	concentration	397 ng/mL
